Test results: ChEMBL document CHEMBL1156517, “Targeting thyroid hormone receptor-beta agonists to the liver reduces cholesterol and triglycerides and improves the therapeutic index” (Proc Natl Acad Sci U S A, 2007)
Active and inactive are the calls of the source. No cut-off for these calls is given here.

How the values were obtained:
Mus musculus [1] = assay: Decrease in liver weight in po dosed diet-induced obese C57BL/6 mouse after 14 days; assay type: functional; design: scale not given: the % may be the effect or the level left
How it was run: (§1)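 DIO mice were male C57BL/6 fed a 60%-fat (by kcal) diet from about 4 weeks of age for about 170 days. They were grouped (n = 8) to match cholesterol and body weight. Dosing was oral, once daily for 2 weeks, in 0.5% CMC/1% Lutrol F68. At kill, blood was taken by cardiac puncture for plasma TGs. The liver was removed and weighed, and hepatic TGs were measured.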

Rattus norvegicus [2] = assay: Effect on malic enzyme mRNA expression in po dosed Sprague-Dawley rat liver; assay type: functional, organism-based; settings: TDE = time-dependent effect
How it was run: (§2)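 Killed 3, 8 and 24 h post-dose under 2.5% isoflurane. Pituitary and thyroid snap-frozen; liver, heart, soleus, spleen and kidney freeze-clamped. mRNA by quantitative real-time PCR, expressed as fold-change vs vehicle.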

Mus musculus [3] = assay: Reduction in blood glucose level in po dosed diet-induced obese C57BL/6 mouse; assay type: functional, organism-based
How it was run: (§3)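 Male C57BL/6 mice, about 4 weeks old, fed a high-fat diet (60% kcal fat) for about 170 days. Assigned to groups (n = 8) matched for cholesterol and body weight. Dosed orally once daily in 0.5% CMC/1% Lutrol F68 for 2 weeks. Baseline blood taken by tail nick. At end, cardiac-puncture blood used for cholesterol, TGs, glucose and thyroid hormones; liver weighed and hepatic TGs measured.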

Rattus norvegicus [4] = assay: Toxicity in Sprague-Dawley rat assessed as suppression of thyroid hormone axis measured by decrease in serum TSH level at 1 mg/kg, po after 7 weeks; assay type: organism-based; design: dose 1 mg/kg, route oral; settings: in vivo, 1176 h
How it was run: (§4)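 Male SD rats (n = 5–6 per group; baseline group n = 8) given vehicle (0.5% CMC/1% Lutrol F68) or drug orally once daily. One group per cohort weighed and killed by decapitation without anesthesia after 1, 2, 4 and 7 weeks. Trunk-blood serum assayed for total/free T3 and T4; TSH by [125I] radioimmunoassay with magnetic separation. Pituitary TSHβ mRNA also measured.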

Rattus norvegicus [5] = assay: Toxicity in Sprague-Dawley rat assessed as suppression of thyroid hormone axis measured by decrease in TSH-beta mRNA level at 0.1 mg/kg, po after 7 weeks; assay type: organism-based; design: dose 0.1 mg/kg, route oral; settings: in vivo, 1176 h; how it was run: as §4
Rattus norvegicus [6] = assay: Toxicity in Sprague-Dawley rat assessed as suppression of thyroid hormone axis measured by decrease in total […]-L-thyronine level at 0.1 mg/kg, po after 7 weeks; assay type: organism-based; design: dose 0.1 mg/kg, route oral; settings: in vivo, 1176 h
Rattus norvegicus [7] = assay: Toxic cardiac effect on Sprague-Dawley rat assessed as increase in first derivative of left ventricular pressure at >= 1 mg/kg/day, po for 7 days; assay type: toxicity, organism-based, Heart left ventricle; design: route oral; settings: in vivo, 168 h
How it was run: (§5)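 Male SD rats (n = 6 per group) dosed daily by oral gavage for 7 days; vehicle group included. On day 7, rats anesthetized with isoflurane; catheter-tip transducer inserted into left ventricle via right carotid artery. LV pressure, LV dP/dt and heart rate (lead I ECG) recorded digitally. Systolic/diastolic aortic pressure taken by retracting catheter into proximal aorta.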

Mus musculus [8] = assay: Effect on hepatic LDLR mRNA level in wild-type C57BL/6 mouse at 0.5 mg/kg/day once daily for 7 days; assay type: functional
Rattus norvegicus [9] = assay: Toxic cardiac effect in Sprague-Dawley rat assessed as increase in first derivative of left ventricular pressure at 1 mg/kg/day, po; assay type: toxicity, organism-based, Heart left ventricle; design: route oral; settings: in vivo; how it was run: as §5
Mus musculus [10] = assay: Increase in heart weight in po dosed diet-induced obese C57BL/6 mouse; assay type: functional, organism-based
Mus musculus [11] = assay: Decrease in body weight in diet-induced obese C57BL/6 mouse at 0.03 mg/kg, po; assay type: functional; design: scale not given: the % may be the effect or the level left
Rattus norvegicus [12] = assay: Toxicity in Sprague-Dawley rat assessed as suppression of thyroid hormone axis measured by decrease in free 3,5,3',5'-tetraiodo-L-thyronine level at 0.1 mg/kg, po after 7 weeks; assay type: organism-based; design: dose 0.1 mg/kg, route oral; settings: in vivo, 1176 h; how it was run: as §4
Mus musculus [13] = assay: Decrease in liver triglyceride level in po dosed diet-induced obese C57BL/6 mouse after 14 days; assay type: functional; design: scale not given: the % may be the effect or the level left; how it was run: as §1
Rattus norvegicus [14] = assay: Toxicity in Sprague-Dawley rat assessed as suppression of thyroid hormone axis measured by decrease in total 3,5,3',5'-tetraiodo-L-thyronine level at 1 mg/kg, po after 7 weeks; assay type: organism-based; design: dose 1 mg/kg, route oral; settings: in vivo, 1176 h
Rattus norvegicus [15] = assay: Toxicity in Sprague-Dawley rat assessed as suppression of thyroid hormone axis measured by assessed as decrease in total […]-L-thyronine level at 1 mg/kg, po after 7 weeks; assay type: organism-based; design: dose 1 mg/kg, route oral; settings: in vivo, 1176 h; how it was run: as §4
Rattus norvegicus [16] = assay: Toxic cardiac effect in Sprague-Dawley rat assessed as increase in heart rate at 1 mg/kg/day, po; assay type: toxicity, organism-based; design: route oral; settings: in vivo; how it was run: as §5
Rattus norvegicus [17] = assay: Toxicity in Sprague-Dawley rat assessed as suppression of thyroid hormone axis measured by decrease in serum TSH level at 0.1 mg/kg, po after 7 weeks; assay type: organism-based; design: dose 0.1 mg/kg, route oral; settings: in vivo, 1176 h; how it was run: as §4
Rattus norvegicus [18] = assay: Toxic cardiac effect on Sprague-Dawley rat assessed as increase in heart rate at >= 1 mg/kg/day, po for 7 days; assay type: toxicity, organism-based; design: route oral; settings: in vivo, 168 h; how it was run: as §5
Mus musculus [19] = assay: Decrease in cholesterol level in LDLR deficient C57BL/6 mouse at 5 mg/kg/day once daily for 7 days; assay type: functional, organism-based
Rattus norvegicus [20] = species: Rattus norvegicus; assay: Reduction in plasma cholesterol level in cholesterol fed Sprague-Dawley rat; assay type: functional
Rattus norvegicus [21] = assay: Toxic cardiac effect in Sprague-Dawley rat assessed as increase in heart weight at 1 mg/kg/day, po; assay type: toxicity, organism-based; design: route oral; settings: in vivo
Mus musculus [22] = assay: Reduction in total 3,5,3',5'-tetraiodo-L-thyronine level in po dosed diet-induced obese C57BL/6 mouse; assay type: functional, organism-based; how it was run: as §3
Rattus norvegicus [23] = assay: Effect on type 1 iodothyronine deiodinase mRNA expression in po dosed Sprague-Dawley rat liver; assay type: functional, organism-based; settings: TDE = time-dependent effect; how it was run: as §2
Mus musculus [24] = assay: Decrease in cholesterol level in LDLR deficient C57BL/6 mouse at 0.5 mg/kg/day once daily for 7 days; assay type: functional, organism-based
Rattus norvegicus [25] = assay: Toxicity in Sprague-Dawley rat assessed as suppression of thyroid hormone axis measured by decrease in free 3,5,3',5'-tetraiodo-L-thyronine level at 1 mg/kg, po after 7 weeks; assay type: organism-based; design: dose 1 mg/kg, route oral; settings: in vivo, 1176 h; how it was run: as §4
Rattus norvegicus [26] = assay: Toxicity in Sprague-Dawley rat assessed as suppression of thyroid hormone axis measured by decrease in TSH-beta mRNA level at 1 mg/kg, po after 7 weeks; assay type: organism-based; design: dose 1 mg/kg, route oral; settings: in vivo, 1176 h; how it was run: as §4
Rattus norvegicus [27] = assay: Effect on LDLR mRNA expression in po dosed Sprague-Dawley rat liver; assay type: functional, organism-based; settings: TDE = time-dependent effect
Mus musculus [28] = assay: Effect on hepatic LDLR mRNA level in LDLR deficient C57BL/6 mouse at 0.5 mg/kg/day once daily for 7 days; assay type: functional
Mus musculus [29] = assay: Reduction in plasma cholesterol level in po dosed diet-induced obese C57BL/6 mouse after 2 weeks; assay type: functional; design: scale not given: the % may be the effect or the level left; how it was run: as §3
Rattus norvegicus [30] = assay: Toxic cardiac effect on Sprague-Dawley rat assessed as increase in systolic aortic pressure at >= 1 mg/kg/day, po for 7 days; assay type: toxicity, organism-based; design: route oral; settings: in vivo, 168 h; how it was run: as §5
Rattus norvegicus [31] = assay: Toxicity in Sprague-Dawley rat assessed as suppression of thyroid hormone axis measured by decrease in total 3,5,3',5'-tetraiodo-L-thyronine level at 0.1 mg/kg, po after 7 weeks; assay type: organism-based; design: dose 0.1 mg/kg, route oral; settings: in vivo, 1176 h
Rattus norvegicus [32] = assay: Toxicity in Sprague-Dawley rat assessed as suppression of thyroid hormone axis measured by decrease in free 3,5,3',5'-triiodo-L-thyronine level at 0.1 mg/kg, po after 7 weeks; assay type: organism-based; design: dose 0.1 mg/kg, route oral; settings: in vivo, 1176 h; how it was run: as §4
Mus musculus [33] = assay: Decrease in cholesterol level in wild-type C57BL/6 mouse at 0.5 mg/kg/day once daily for 7 days; assay type: functional, organism-based
Mus musculus [34] = assay: Reduction in total […]-L-thyronine level in po dosed diet-induced obese C57BL/6 mouse; assay type: functional, organism-based; how it was run: as §3
Rattus norvegicus [35] = assay: Toxicity in Sprague-Dawley rat assessed as suppression of thyroid hormone axis measured by decrease in free 3,5,3',5'-triiodo-L-thyronine level at 1 mg/kg, po after 7 weeks; assay type: organism-based; design: dose 1 mg/kg, route oral; settings: in vivo, 1176 h; how it was run: as §4
Rattus norvegicus [36] = assay: Toxic cardiac effect on Sprague-Dawley rat assessed as decrease in body weight gain at 1 mg/kg/day, po; assay type: toxicity, organism-based; design: route oral; scale not given: the % may be the effect or the level left; settings: in vivo
Mus musculus [37] = assay: Decrease in cholesterol level in wild-type C57BL/6 mouse at 5 mg/kg/day once daily for 7 days; assay type: functional, organism-based
Rattus norvegicus [38] = assay: Effect on SREBP-1c mRNA expression in po dosed Sprague-Dawley rat liver; assay type: functional, organism-based; settings: TDE = time-dependent effect

For `CC(C)c1cc(Oc2c(Cl)cc(CC(=O)O)cc2Cl)ccc1O`, the Activity (Mus musculus [1]) was 33%, the Activity (Rattus norvegicus [2]) was “tde” and the Activity (Mus musculus [3]) was “Active”. The Activity (Rattus norvegicus [4]) was “Active”, the Activity (Rattus norvegicus [5]) was “Active” and the Activity (Rattus norvegicus [6]) was “Active”. For the same molecule, the Activity (Rattus norvegicus [7]) was “Active”, the Activity (Mus musculus [8]) was -55.8% and the Activity (Rattus norvegicus [9]) was “Active”. For the same molecule, the Activity (Mus musculus [10]) was “Active”, the Activity (Mus musculus [11]) was 3% and the Activity (Rattus norvegicus [12]) was “Active”. For the same molecule, the Activity (Mus musculus [13]) was 33%, the Activity (Rattus norvegicus [14]) was “Active” and the Activity (Rattus norvegicus [15]) was “Active”. The Activity (Rattus norvegicus [16]) was “Active”, the Activity (Rattus norvegicus [17]) was “Active” and the Activity (Rattus norvegicus [18]) was “Active”. The Activity (Mus musculus [19]) was “inactive”, the ED50 (Rattus norvegicus [20]) was 0.05 mg/kg and the Activity (Rattus norvegicus [21]) was “Active”. For the same molecule, the Activity (Mus musculus [22]) was “Active”, the Activity (Rattus norvegicus [23]) was “tde” and the Activity (Mus musculus [24]) was “inactive”. The Activity (Rattus norvegicus [25]) was “Active”, the Activity (Rattus norvegicus [26]) was “Active” and the Activity (Rattus norvegicus [27]) was “tde”. The Activity (Mus musculus [28]) was -10.6%, the Activity (Mus musculus [29]) was 67% and the Activity (Rattus norvegicus [30]) was “Active”. The Activity (Rattus norvegicus [31]) was “Active”, the Activity (Rattus norvegicus [32]) was “Active” and the Activity (Mus musculus [33]) was “Active”. For the same molecule, the Activity (Mus musculus [34]) was “Active”, the Activity (Rattus norvegicus [35]) was “Active” and the Activity (Rattus norvegicus [36]) was 61%. For the same molecule, the Activity (Mus musculus [37]) was “Active” and the Activity (Rattus norvegicus [38]) was “tde”.
